This passage reports nonsense suppression results from the RNAGym collection of RNA variant scans (doi:10.1101/gad.245936.114).

B1: tRNA (parent)
chain: CUCUCGGUAGCCAAGUUGGUUUAAGGCGCAAGACUUUAAUUUAUCACUACGAAAUCUUGAGAUCGGGCGUUCGACUCGCCCCCGGGAGAUUUUUUCCUCGAGCAA

This sample holds only a part of the variants without activity.

The variants in the data set derive from B1. Put plainly: nonsense suppression (GFP-seq) (ratio to wild type); higher = more function; SUP4oc tRNA, yeast GFP reporter sort-seq. A digest of the protocol: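 Raffinose/galactose medium with 80 mg/L adenine was used to grow yeast carrying genome-integrated tRNA variants (~3% random-mutation library), RFP, and a galactose-driven GFP ochre reporter. Cells went into GFP/RFP bins, which were Illumina-sequenced, and variants with ≥100 reads and ≥30 cells were scored. Nonsense suppression (GFPSEQ) is the per-bin median GFP/RFP weighted by estimated cell share and expressed relative to the unmutated parent tRNA.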
For the variant U55C U63A, the nonsense suppression turned out to be 0.244. With U55C U63G, the nonsense suppression is no more than 0.026. With U35C C83G, the nonsense suppression was no more than 0.026.

C34U A74C C79A: the nonsense suppression was no more than 0.026. Take G32U U63A C82U: the nonsense suppression came to 0.0283.

As to U58A U70C G86C A89C, the nonsense suppression is no more than 0.026.

Regarding A33G U57A, the nonsense suppression was no more than 0.026. For the variant U55A A74C G88A, the nonsense suppression is no more than 0.026. In the case of A33G G59A C77A C83A G88A it was no more than 0.026. For the variant A33U G73C, the nonsense suppression was no more than 0.026. Take U57G U70G: the nonsense suppression is no more than 0.026. Consider A33G C75A, for which the nonsense suppression was determined as 0.235. A33G C75G: the nonsense suppression worked out at 0.216.

Consider A33G C75U, for which the nonsense suppression came to 0.275. C34A C68A A87U: the nonsense suppression is no more than 0.026. As to A54G C79U, the nonsense suppression stood at 0.0263.

As for A33G A74C C80A, the nonsense suppression is no more than 0.026.

With A31U U55G G67C, the nonsense suppression is no more than 0.026.

As to A33G A54U, the nonsense suppression amounted to 0.0526. On to A54U G67A, for which the nonsense suppression turned out to be 0.0673. Consider U35G G59U A60G, for which the nonsense suppression is no more than 0.026. As for A54U U76C, the nonsense suppression stood at 1.08. Take A31U U63G: the nonsense suppression turned out to be 0.0763. In the case of A31U U63A it was 0.0391.

U55C G88C: the nonsense suppression came out at 0.0568.

Consider A31U C81U, for which the nonsense suppression amounted to 0.0322. In the case of U58A U70C A74G it was no more than 0.026. U55C A74G: the nonsense suppression stood at 0.144. Turning to G59C G66U C83A A87C, the nonsense suppression was no more than 0.026. With U58A A74G G88A, the nonsense suppression was no more than 0.026. In the case of U55G A74U it was no more than 0.026; in that of C34A U55C G66A, no more than 0.026.

With A33U U55G, the nonsense suppression is 0.167. For U58G G85A, the nonsense suppression is 0.0573.

Regarding A54U G85U, the nonsense suppression turned out to be 1.01. Regarding A54U G85C, the nonsense suppression was 0.208. Take G32U A54C C81G: the nonsense suppression is no more than 0.026. As to A33G U58A, the nonsense suppression is no more than 0.026. Take A33U C34U: the nonsense suppression was no more than 0.026. With A54U C64U, the nonsense suppression came to 0.0513. Turning to U57A U58C C81G, the nonsense suppression is no more than 0.026. Take G59C A60C U71G G78A: the nonsense suppression was no more than 0.026. Take A54C A87G: the nonsense suppression is 0.59. In the case of U57A G66A G78C C82A it was no more than 0.026; in that of G59A C75A, 0.717. As for U35C C77A G85C, the nonsense suppression was no more than 0.026. For U58G G66C C80G, the nonsense suppression was determined as 0.0324. In the case of U58C G61C it was 0.0324; in that of U58C G61A, 0.0586.

In the case of U57G U71A, the nonsense suppression was no more than 0.026. Take A54C U71C: the nonsense suppression was 0.0406.

With A54C U71G, the nonsense suppression was no more than 0.026. Consider U35G U55C G61C G73U, for which the nonsense suppression was no more than 0.026. Take U35A G59A G67A: the nonsense suppression was no more than 0.026. Regarding U57A U63C, the nonsense suppression stood at 0.0744.

With A54C C68G, the nonsense suppression is no more than 0.026. As for C56A G69A, the nonsense suppression is no more than 0.026. Consider A33G C80U, for which the nonsense suppression is 0.0422.

Turning to C56U, the nonsense suppression worked out at 0.15. Consider A60C, for which the nonsense suppression was 0.489. On to A54G C72A, for which the nonsense suppression is no more than 0.026.

Consider U58C G69A, for which the nonsense suppression was no more than 0.026. Take U58C G61U U63C: the nonsense suppression is no more than 0.026.

In the case of C34A G65C G85C, the nonsense suppression is no more than 0.026. In the case of C56G G78C it was no more than 0.026.

In the case of G59U A62C A89G, the nonsense suppression was no more than 0.026.

On to A33G U55A A74C, for which the nonsense suppression is no more than 0.026.

For U55A C56A C64A U70C, the nonsense suppression is no more than 0.026. In the case of A54C C81U, the nonsense suppression came out at 0.21. As for C56G A62G, the nonsense suppression is no more than 0.026. As for C34A U63A C82G, the nonsense suppression is no more than 0.026. Turning to A33C U55C C64G U76C, the nonsense suppression was no more than 0.026. For A54U A87G, the nonsense suppression is 0.867. In the case of A54C G85C, the nonsense suppression was determined as 0.0904. In the case of U55C G65A it was 0.0796; in that of G59A G61A U71G G78U, no more than 0.026; in that of U35G C68G C82U, no more than 0.026. As for G59U U70C C72A, the nonsense suppression is no more than 0.026. Turning to G32U C79A, the nonsense suppression was no more than 0.026. In the case of G32U C56G, the nonsense suppression was determined as 0.207. In the case of A31U G59C it was no more than 0.026; in that of A54G G73A, 0.122; in that of A33C U71G G86A, no more than 0.026. On to U55C U58G, for which the nonsense suppression was no more than 0.026. As to C56U A87G, the nonsense suppression is no more than 0.026.

On to U55C G66A, for which the nonsense suppression stood at 0.0631. For U55G U63A G86C, the nonsense suppression is no more than 0.026. In the case of C34G U57A it was no more than 0.026. Consider U57C G85A, for which the nonsense suppression amounted to 0.757.

With U55C U58A G67U, the nonsense suppression was no more than 0.026.

Take A54G G61A U76C C77G: the nonsense suppression is no more than 0.026. In the case of A33U G85A it was 0.0389; in that of A54C G65U, 0.0425. In the case of U57A it was 0.0873; in that of A54U A60C, 0.279.

As for A54U A60U, the nonsense suppression stood at 0.965. Regarding A54C A60G, the nonsense suppression was 0.0773. For A54C A60U, the nonsense suppression was 1.09. In the case of U35C G73A, the nonsense suppression is no more than 0.026. In the case of A31U G85A it was 0.164; in that of C34U U63C G85C, no more than 0.026; in that of A54U C56G C72A, no more than 0.026.

For G32U U70C, the nonsense suppression was no more than 0.026. For C56A U71A, the nonsense suppression was no more than 0.026. A60C A62U: the nonsense suppression came out at 0.0785. Take C56G U58C G66C U70C: the nonsense suppression is no more than 0.026.

U55C U57C: the nonsense suppression was 0.026. A54U U63A: the nonsense suppression came out at 0.864. As for A54U U63C, the nonsense suppression came to 0.798. In the case of A54U U63G it was 0.659.

For the variant U55A C64G, the nonsense suppression was no more than 0.026. For C34U G59U, the nonsense suppression is no more than 0.026.

Consider A33C C56A G78A, for which the nonsense suppression was no more than 0.026.

As for C34U U70A, the nonsense suppression is no more than 0.026. In the case of A33G G85C it was 0.0351; in that of U55C A87C, 0.0719. Consider U58G G85U G86U, for which the nonsense suppression is no more than 0.026. In the case of A54C G86C it was 0.0725; in that of U57C C79U, no more than 0.026.

Turning to G32A U76G, the nonsense suppression is no more than 0.026. In the case of C56U G88U it was no more than 0.026; in that of A54U C81A, no more than 0.026. Take U58G G66U C75A: the nonsense suppression is no more than 0.026. In the case of A33U it was 0.0699; in that of A33G, 0.346. In the case of G32A A62G U71G G78A G85A it was no more than 0.026; in that of U58A G59A U63A G69C U70G, no more than 0.026; in that of C34G G61C, no more than 0.026.

As to C34G G61A, the nonsense suppression is 0.0334.

A33G A87G: the nonsense suppression came to 0.0348. A54C C75G: the nonsense suppression came to 1.15.

Regarding A54C C75U, the nonsense suppression turned out to be 1.22.

With A31U U70A, the nonsense suppression is no more than 0.026.

On to A31U U70C, for which the nonsense suppression is no more than 0.026. In the case of U57A G61A it was 0.0464; in that of U55C G86A, 0.0315. Regarding U55C G86C, the nonsense suppression amounted to 0.164. Regarding A31U U55C, the nonsense suppression was determined as 0.0547. In the case of G59U, the nonsense suppression stood at 0.116.

Consider A54U C79U, for which the nonsense suppression was determined as 0.571. Turning to G59U U63C, the nonsense suppression is 0.868. Regarding U55C C75U, the nonsense suppression came to 0.903. With U55C C75G, the nonsense suppression was 1.16. Take U55C C75A: the nonsense suppression turned out to be 1.05. For A33C U55C C56U G66U C79G, the nonsense suppression was no more than 0.026. In the case of G32C A62G C80U it was no more than 0.026. As for A54G G67C, the nonsense suppression was no more than 0.026. In the case of A54U C56A C72U it was no more than 0.026. A54C C82U: the nonsense suppression stood at 0.211. In the case of A33C C56A U58G G85U it was no more than 0.026. As for U58G G59A C80U G86U, the nonsense suppression is no more than 0.026. In the case of A33G G84U it was 0.222. In the case of U35G C56A G61U U63A it was no more than 0.026. As for U58A A60C, the nonsense suppression amounted to 0.0508. As to A54U A89C, the nonsense suppression was no more than 0.026. As to G32U U71C G84A, the nonsense suppression was no more than 0.026. In the case of C34G G78A C81G, the nonsense suppression was no more than 0.026. Consider G32C C34G U35C, for which the nonsense suppression was no more than 0.026. A54U G84U: the nonsense suppression turned out to be 0.0565. Take C56A U63G: the nonsense suppression was no more than 0.026. In the case of U55C C77A it was 0.0479. Regarding A33U U57C A62G, the nonsense suppression is no more than 0.026.

Regarding U55A U76A G86A, the nonsense suppression was no more than 0.026. U57A G67U U76C: the nonsense suppression is no more than 0.026. U35A U70C G73U C81U: the nonsense suppression is no more than 0.026. For the variant U55C G61A, the nonsense suppression stood at 0.194.

For A33G A87U G88U, the nonsense suppression was no more than 0.026.
